The values below come from ChEMBL document CHEMBL3124932, “Design, synthesis and evaluation of genistein-O-alkylbenzylamines as potential multifunctional agents for the treatment of Alzheimer's disease” (Eur J Med Chem, 2014).

Experiment [1] is described as follows: Antioxidant activity assessed as trolox equivalent of APPH-induced radical scavenging activity at 1 to 10 uM preincubated for 15 mins followed by AAPH challenge measured every minute for 90 minutes by ORAC fluorescence assay. In kind it is functional. The gist of the method: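 ORAC-FL in phosphate buffer pH 7.4. Samples (1–10 µM) preincubated with fluorescein (150 nM final) 15 min at 37 °C, then AAPH (12 mM final) added. Fluorescence (ex 485/em 535 nm) read each minute for 90 min. Net AUC over blank converted to Trolox equivalents using a 1–8 µM Trolox curve. Duplicates, at least 3 independent assays.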

The target in experiment [2] is Butyrylcholinesterase (Rattus norvegicus) (UniProt Q9JKC1). The experiment can be described thus: Inhibition of rat serum BuChE using butyrylthiocholine iodide as substrate at 50 uM after 15 mins by Ellman's method. A digest of the protocol:
(§1)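 Modified Ellman assay in phosphate buffer pH 7.4. Enzyme sources: AChE from 5% rat cortex homogenate, preincubated 5 min with iso-OMPA to block BuChE; BuChE from 25% rat serum. Substrates were acetylthiocholine or butyrylthiocholine iodide. Compounds incubated 15 min at 37 °C, then DTNB added; A405 read. IC50 derived; triplicate, 3 independent experiments; "no active" means under 5% inhibition at 50 µM.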
For orientation: Ellman's reagent forms a yellow product with free thiols.

The target of experiment [3] is T1, Acetylcholinesterase (Homo sapiens, UniProt P22303). Nature of the experiment: Inhibition of human erythrocytes AchE using acetylthiocholine iodide as substrate at 50 uM after 15 mins by Ellman's method. A digest of the protocol: (§2)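 Modified Ellman assay with purified eel or human erythrocyte AChE (0.05 U/mL final) in phosphate buffer pH 8.0. Compound and enzyme incubated 15 min at 37 °C with acetylthiocholine iodide, then DTNB added; absorbance read at 412 nm. IC50 is the concentration giving 50% inhibition. Assays in triplicate, 3 independent experiments; "no active" means under 5% inhibition at 50 µM.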

The target of experiment [4] is Acetylcholinesterase (Electrophorus electricus) (UniProt O42275). Nature of the experiment: Inhibition of electric eel AchE using acetylthiocholine iodide as substrate at 50 uM after 15 mins by Ellman's method. A digest of the protocol: as §2
In experiment [5] the target is T2, Acetylcholinesterase (Rattus norvegicus) (UniProt P37136).
T2 sequence (whole entry): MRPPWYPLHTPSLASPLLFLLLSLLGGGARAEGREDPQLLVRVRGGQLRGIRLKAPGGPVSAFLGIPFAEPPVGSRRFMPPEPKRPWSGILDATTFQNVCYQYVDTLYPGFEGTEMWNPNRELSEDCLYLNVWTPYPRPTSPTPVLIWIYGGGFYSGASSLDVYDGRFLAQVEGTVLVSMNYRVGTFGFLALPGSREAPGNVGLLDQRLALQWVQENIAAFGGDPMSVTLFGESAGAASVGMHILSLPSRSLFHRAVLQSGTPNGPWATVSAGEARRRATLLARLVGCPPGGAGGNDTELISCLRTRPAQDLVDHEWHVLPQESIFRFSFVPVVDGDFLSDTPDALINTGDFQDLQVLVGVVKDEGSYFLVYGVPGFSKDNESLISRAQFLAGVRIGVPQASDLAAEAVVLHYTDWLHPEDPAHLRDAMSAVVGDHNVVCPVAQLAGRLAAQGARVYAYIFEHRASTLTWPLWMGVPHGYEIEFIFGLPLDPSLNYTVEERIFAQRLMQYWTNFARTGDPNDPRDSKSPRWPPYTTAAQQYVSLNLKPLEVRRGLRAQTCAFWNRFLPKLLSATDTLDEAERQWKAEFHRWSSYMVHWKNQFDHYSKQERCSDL
The experiment can be described thus: Inhibition of rat cortex homogenate AchE using acetylthiocholine iodide as substrate at 50 uM after 15 mins by Ellman's method. The gist of the method: as §1

In another experiment the test system is Mus musculus. Nature of the experiment: Cognition enhancing effect against scopolamine-induced memory deficit in po dosed Kunming mouse assessed as increase in latency time administered 1 hr before training followed by scopolamine challenge for 7 days measured after 24 hrs by step-down passive avoidance test. In kind it is functional, organism-based. The gist of the method:
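Kunming mice, six weeks old, 18–22 g, either sex, n=10 per group. Oral dosing at 2, 6, 18 or 3, 9, 27 mg/kg in vegetable oil, 1 h before training; vehicle as negative control. Scopolamine (3 mg/kg i.p., in saline) given 30 min later. Behavioural testing after 7 days of treatment. Step-down training used a 0.5 mA, 2 s foot shock. Latency measured 24 h later, cut-off 300 s; mean ± SEM.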

Experiment [6] has as its target Amyloid-beta precursor protein (Homo sapiens) (UniProt P05067). The experiment can be described thus: Induction of amyloid beta (1 to 42) (unknown origin) disaggregation assessed as reduction of Cu2+-induced amyloid beta fibril formation at 25 uM after 24 hrs by thioflavin T fluorescence method. Also on record: scale not given: the % may be the effect or the level left. The gist of the method: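 Aβ1-42 (25 µM final, HFIP-pretreated) and Cu2+ (25 µM) in HEPES pH 6.6 with 150 mM NaCl, incubated 24 h at 37 °C. Test compound (25 µM final) then added for a further 24 h at 37 °C, wells sealed. Read by ThT in glycine-NaOH pH 8.5 (ex 446/em 490 nm). DMSO 12.5% final; triplicate.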

Experiment [7] has the same target. Nature of the experiment: Inhibition of Cu2+-induced amyloid beta (1 to 42) (unknown origin) aggregation after 24 hrs by thioflavin T fluorescence method. The gist of the method: (§3)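 Aβ1-42 (25 µM final, HFIP-pretreated) with an equimolar amount of Cu2+ (25 µM) in HEPES pH 6.6 with 150 mM NaCl. Incubated with or without compound (10–35 µM final) 24 h at 37 °C. ThT in glycine-NaOH pH 8.5 added, fluorescence ex 446/em 490 nm. DMSO 12.5% final. Percent inhibition relative to no-inhibitor wells; triplicate, mean of 3 independent experiments.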

Experiment [8] has the same target. The experiment can be described thus: Inhibition of self-induced amyloid beta (1 to 42) (unknown origin) aggregation after 24 hrs by thioflavin T fluorescence method. A digest of the protocol:
(§4)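 HFIP-pretreated Aβ1-42 (25 µM final) incubated with compound (10–50 µM) in 50 mM phosphate pH 7.4 for 24 h at 37 °C, wells sealed. ThT in glycine-NaOH pH 8.5 added; fluorescence ex 446/em 490 nm. DMSO 12.5% final. Percent inhibition relative to peptide without inhibitor; triplicate, mean of 3 independent experiments.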

The target is the same in experiment [9]. The experiment can be described thus: Inhibition of Cu2+-induced amyloid beta (1 to 42) (unknown origin) aggregation at 25 uM after 24 hrs by thioflavin T fluorescence method. The gist of the method:
as §3

Experiment [10] shares this target. The experiment can be described thus: Inhibition of self-induced amyloid beta (1 to 42) (unknown origin) aggregation at 25 uM after 24 hrs by thioflavin T fluorescence method. A digest of the protocol: as §4
In experiment [11] the target is T3, Acetylcholinesterase (Electrophorus electricus, UniProt O42275). The experiment can be described thus: Mixed-type inhibition of electric eel AchE using acetylthiocholine as substrate after 15 mins by Lineweaver-Burk plot analysis. The gist of the method:
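Purified eel AChE in 0.1 M phosphate pH 8.0 with DTNB. Three inhibitor concentrations preincubated with enzyme 15 min at 37 °C, then acetylthiocholine added at varied concentrations. Hydrolysis followed at 412 nm, with no-inhibitor controls. Lineweaver-Burk plots fitted by weighted least squares; slopes replotted against inhibitor concentration, Ki taken as the negative x-intercept.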

Experiment [12] deals with T1, Acetylcholinesterase. The experiment can be described thus: Inhibition of human erythrocytes AchE using acetylthiocholine iodide as substrate after 15 mins by Ellman's method.
Experiment [13] deals with T3, Acetylcholinesterase. The experiment can be described thus: Inhibition of electric eel AchE using acetylthiocholine iodide as substrate after 15 mins by Ellman's method.
Experiment [14] deals with T4, Acetylcholinesterase (Rattus norvegicus, UniProt P37136).
T4 sequence (P37136 whole entry): T2 sequence (whole entry)
The experiment can be described thus: Inhibition of rat cortex homogenate AchE using acetylthiocholine iodide as substrate after 15 mins by Ellman's method.

What is called inhibition is the relative decrease from the control value, in per cent. As usually defined, the Ki is a measure of affinity in units of concentration, obtained from inhibition or displacement. Broadly, the IC50 is the concentration that inhibits the measured activity by half.

Sequence of Amyloid-beta precursor protein (Homo sapiens) (P05067 whole entry): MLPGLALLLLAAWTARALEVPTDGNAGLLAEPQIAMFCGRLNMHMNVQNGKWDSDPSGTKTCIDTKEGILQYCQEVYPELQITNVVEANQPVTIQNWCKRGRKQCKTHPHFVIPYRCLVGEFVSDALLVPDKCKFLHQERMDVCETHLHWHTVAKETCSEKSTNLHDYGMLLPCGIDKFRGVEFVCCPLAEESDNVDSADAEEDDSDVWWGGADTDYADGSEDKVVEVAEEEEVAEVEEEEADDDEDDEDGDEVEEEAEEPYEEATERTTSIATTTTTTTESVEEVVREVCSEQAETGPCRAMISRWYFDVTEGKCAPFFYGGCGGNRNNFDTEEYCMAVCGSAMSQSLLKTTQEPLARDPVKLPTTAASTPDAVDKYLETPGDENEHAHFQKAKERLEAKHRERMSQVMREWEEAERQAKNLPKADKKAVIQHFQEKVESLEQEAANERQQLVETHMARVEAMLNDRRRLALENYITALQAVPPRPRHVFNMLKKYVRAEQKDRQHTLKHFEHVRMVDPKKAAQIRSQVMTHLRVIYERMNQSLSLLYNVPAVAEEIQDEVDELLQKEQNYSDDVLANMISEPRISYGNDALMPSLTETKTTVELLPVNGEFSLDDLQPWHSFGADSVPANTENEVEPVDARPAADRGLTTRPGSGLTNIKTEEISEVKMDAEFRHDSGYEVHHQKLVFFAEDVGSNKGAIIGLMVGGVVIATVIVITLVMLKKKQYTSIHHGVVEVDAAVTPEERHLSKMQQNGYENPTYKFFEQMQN
T3 sequence (O42275 whole entry): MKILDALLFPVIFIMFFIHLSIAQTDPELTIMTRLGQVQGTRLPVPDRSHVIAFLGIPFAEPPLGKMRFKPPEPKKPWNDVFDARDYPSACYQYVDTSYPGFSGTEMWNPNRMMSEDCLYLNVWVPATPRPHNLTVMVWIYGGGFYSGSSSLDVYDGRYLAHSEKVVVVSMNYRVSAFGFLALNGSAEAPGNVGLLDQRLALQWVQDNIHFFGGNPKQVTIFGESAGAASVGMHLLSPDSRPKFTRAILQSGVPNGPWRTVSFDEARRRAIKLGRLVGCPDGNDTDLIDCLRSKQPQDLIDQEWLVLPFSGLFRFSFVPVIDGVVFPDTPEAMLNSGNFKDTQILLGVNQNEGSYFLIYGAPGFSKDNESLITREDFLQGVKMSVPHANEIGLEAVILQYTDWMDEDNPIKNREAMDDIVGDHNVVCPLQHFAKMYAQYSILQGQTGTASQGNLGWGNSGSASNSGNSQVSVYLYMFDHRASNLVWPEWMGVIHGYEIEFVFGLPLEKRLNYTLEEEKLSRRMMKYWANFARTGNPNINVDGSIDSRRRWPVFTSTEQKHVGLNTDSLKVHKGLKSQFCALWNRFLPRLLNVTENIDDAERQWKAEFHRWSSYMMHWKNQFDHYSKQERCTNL
Sequence of Butyrylcholinesterase (Rattus norvegicus) (Q9JKC1 as listed by the source): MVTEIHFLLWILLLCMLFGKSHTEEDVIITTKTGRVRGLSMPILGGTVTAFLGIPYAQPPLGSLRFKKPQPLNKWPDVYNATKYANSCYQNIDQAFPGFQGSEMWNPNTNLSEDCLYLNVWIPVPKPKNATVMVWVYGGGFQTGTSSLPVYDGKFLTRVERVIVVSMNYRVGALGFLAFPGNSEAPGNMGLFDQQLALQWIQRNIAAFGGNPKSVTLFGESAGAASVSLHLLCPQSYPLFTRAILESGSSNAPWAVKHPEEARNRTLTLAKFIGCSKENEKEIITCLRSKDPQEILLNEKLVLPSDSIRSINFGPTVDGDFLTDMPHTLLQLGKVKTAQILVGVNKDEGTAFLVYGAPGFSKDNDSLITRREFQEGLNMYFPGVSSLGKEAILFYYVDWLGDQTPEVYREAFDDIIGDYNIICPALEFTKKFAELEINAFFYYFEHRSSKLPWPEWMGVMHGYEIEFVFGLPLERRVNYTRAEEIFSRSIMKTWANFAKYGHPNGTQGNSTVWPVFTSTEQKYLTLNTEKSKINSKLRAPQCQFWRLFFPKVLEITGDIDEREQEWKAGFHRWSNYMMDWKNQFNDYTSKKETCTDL
T1 sequence (P22303 whole entry): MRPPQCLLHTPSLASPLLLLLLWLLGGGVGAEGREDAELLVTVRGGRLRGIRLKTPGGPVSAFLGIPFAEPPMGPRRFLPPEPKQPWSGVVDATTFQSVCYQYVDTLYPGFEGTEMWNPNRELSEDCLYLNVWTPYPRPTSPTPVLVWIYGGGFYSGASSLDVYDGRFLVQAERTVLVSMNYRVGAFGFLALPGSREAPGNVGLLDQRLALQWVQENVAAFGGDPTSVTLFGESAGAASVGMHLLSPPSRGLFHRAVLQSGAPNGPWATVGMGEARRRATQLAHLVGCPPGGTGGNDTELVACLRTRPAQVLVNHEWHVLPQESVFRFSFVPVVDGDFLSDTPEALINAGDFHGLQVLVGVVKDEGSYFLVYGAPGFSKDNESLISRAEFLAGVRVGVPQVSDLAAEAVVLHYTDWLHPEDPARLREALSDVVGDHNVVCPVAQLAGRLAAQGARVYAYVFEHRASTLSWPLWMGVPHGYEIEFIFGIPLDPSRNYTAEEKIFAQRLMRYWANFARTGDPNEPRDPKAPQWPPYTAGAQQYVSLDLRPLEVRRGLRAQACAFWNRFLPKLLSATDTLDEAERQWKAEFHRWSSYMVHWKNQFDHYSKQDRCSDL
Sequence of Acetylcholinesterase (Electrophorus electricus) (O42275 24-633 limits assumed): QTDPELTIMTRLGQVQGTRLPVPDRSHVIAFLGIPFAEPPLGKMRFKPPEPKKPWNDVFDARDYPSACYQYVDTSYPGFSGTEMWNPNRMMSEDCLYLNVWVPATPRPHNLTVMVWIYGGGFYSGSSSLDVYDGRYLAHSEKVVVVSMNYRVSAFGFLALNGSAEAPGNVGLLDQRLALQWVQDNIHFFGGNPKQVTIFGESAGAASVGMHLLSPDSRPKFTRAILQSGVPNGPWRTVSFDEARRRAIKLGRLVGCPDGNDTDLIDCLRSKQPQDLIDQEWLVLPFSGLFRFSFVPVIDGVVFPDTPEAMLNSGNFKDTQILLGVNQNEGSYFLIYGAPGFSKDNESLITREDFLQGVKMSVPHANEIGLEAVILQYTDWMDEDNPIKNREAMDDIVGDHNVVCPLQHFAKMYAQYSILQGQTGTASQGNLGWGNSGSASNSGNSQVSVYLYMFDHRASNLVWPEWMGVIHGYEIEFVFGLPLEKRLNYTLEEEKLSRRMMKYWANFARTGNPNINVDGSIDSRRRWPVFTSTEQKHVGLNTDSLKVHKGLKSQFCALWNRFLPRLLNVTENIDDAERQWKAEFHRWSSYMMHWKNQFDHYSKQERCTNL

With `O=c1c(-c2ccc(O)cc2)coc2cc(O)cc(O)c12`, the Activity in experiment [1] is 5. Further, the inhibition (in experiment [2]; against Acetylcholinesterase [3]; in experiment [4]; in [5]) was under 5% each time.

For the molecule `CCN(CCCCOc1ccc(-c2coc3cc(OCCCCN(CC)Cc4ccccc4OC)cc(O)c3c2=O)cc1)Cc1ccccc1OC`, the Activity entry with Mus musculus is “Dose-dependent effect”; in experiment [6], 72.1%; in [1], 0.3. The inhibition entry in experiment [7] was “Dose-dependent effect”; in [8], “Dose-dependent effect”; in [9], 77.8%; in [10], 35%; in experiment [2], 20%. Further, at Acetylcholinesterase [11], the Ki turned out to be 140 nM. Further, the figures for the IC50 at Acetylcholinesterase [12], at Acetylcholinesterase [13] and on Acetylcholinesterase [14] were 350 nM, 140 nM and 90 nM, respectively.
